# In ChEMBL document CHEMBL4428077, “Synthesis and Biological Evaluation of N-((1-(4-(Sulfonyl)piperazin-1-yl)cycloalkyl)methyl)benzamide Inhibitors of Glycine Transporter-1” (J Med Chem, 2016):
# Active and inactive are the calls of the source. The rule behind the calls is not given here.
# Key:
# [1] = Metabolic stability in rat liver microsomes assessed as parent compound remaining at 3 uM incubated for 15 mins by LC-MS analysis; format: ADME, Microsome; conditions: for remaining at 0.25 h, 3 µM: liver microsomes, read-out: Stability
# Method in brief: (§1)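 Liver microsomes incubated with compound at 3 μM for 15 min. Parent compound remaining was quantified by LC-MS.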
# [2] = target: T1, Sodium- and chloride-dependent glycine transporter 2 (Homo sapiens, UniProt Q9Y345); assay: Inhibition of human glycine transporter-2 expressed in HEK293 cells assessed as reduction in [14C]glycine uptake preincubated for 10 mins followed by [14C]glycine addition measured after 3 hrs by scintillation proximity assay; format: cell-based
# T1 sequence (Q9Y345 whole entry): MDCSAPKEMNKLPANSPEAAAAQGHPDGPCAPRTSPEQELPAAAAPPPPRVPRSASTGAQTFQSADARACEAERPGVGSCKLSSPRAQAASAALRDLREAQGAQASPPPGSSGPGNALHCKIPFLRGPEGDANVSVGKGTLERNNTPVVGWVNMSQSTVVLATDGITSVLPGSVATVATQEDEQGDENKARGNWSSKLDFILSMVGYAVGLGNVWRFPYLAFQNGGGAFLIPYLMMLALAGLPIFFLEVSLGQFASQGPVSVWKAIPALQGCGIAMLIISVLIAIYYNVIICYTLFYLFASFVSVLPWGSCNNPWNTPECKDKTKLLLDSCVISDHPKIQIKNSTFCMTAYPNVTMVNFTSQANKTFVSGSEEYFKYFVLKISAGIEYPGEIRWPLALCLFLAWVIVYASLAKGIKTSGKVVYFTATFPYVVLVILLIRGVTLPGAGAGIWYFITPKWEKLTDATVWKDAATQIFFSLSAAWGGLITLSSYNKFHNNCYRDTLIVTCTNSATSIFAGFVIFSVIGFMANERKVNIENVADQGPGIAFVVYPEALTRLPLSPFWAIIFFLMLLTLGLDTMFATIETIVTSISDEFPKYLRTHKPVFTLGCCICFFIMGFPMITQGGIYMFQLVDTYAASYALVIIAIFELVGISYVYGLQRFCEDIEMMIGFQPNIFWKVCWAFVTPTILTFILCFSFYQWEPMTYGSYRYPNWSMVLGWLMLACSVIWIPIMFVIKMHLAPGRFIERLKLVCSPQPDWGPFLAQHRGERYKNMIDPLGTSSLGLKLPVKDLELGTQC
# Method in brief: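 HEK293 cells stably transfected with GlyT-2 (Geneticin-selected polyclonal population) were plated on poly-L-lysine-coated plates in DMEM/10% FBS and incubated overnight. The [¹⁴C]glycine uptake SPA was then run as for JAR cells: uptake buffer, 10 min room-temperature preincubation, 3 h incubation at 37 °C.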
# [3] = target: T2, Sodium- and chloride-dependent glycine transporter 1 (Homo sapiens, UniProt P48067); assay: Inhibition of glycine transporter-1B in human JAR cells assessed as reduction in [14C]glycine uptake preincubated for 10 mins followed by [14C]glycine addition measured after 3 hrs by scintillation proximity assay; format: cell-based
# T2 sequence (P48067 whole entry): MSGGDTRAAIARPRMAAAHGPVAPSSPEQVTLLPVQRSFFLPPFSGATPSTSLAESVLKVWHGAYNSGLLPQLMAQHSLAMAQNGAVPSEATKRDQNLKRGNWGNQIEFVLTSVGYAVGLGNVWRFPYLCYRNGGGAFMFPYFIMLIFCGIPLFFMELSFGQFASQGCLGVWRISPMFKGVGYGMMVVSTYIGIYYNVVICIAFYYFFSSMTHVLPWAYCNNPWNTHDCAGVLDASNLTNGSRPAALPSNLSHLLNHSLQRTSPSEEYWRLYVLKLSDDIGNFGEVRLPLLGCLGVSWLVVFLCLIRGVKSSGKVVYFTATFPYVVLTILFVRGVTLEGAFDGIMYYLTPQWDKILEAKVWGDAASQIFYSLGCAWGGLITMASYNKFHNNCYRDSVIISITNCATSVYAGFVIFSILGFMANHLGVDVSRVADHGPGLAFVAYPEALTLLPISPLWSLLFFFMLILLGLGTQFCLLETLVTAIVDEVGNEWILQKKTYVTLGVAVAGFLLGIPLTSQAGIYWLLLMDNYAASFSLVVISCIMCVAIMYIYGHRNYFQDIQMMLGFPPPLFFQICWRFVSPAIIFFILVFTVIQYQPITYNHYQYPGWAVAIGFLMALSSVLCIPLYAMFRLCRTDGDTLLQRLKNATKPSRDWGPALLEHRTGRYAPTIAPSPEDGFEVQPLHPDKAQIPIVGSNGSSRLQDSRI
# Method in brief: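 Whole-cell SPA in JAR cells, which endogenously express hGlyT-1b. Cells (50,000 per well) were attached overnight in RPMI/10% FBS at 37 °C, 5% CO₂. [¹⁴C]glycine was then added and incubated 3 h at 37 °C. The assay window was set with unlabeled glycine. A reference standard ran on each plate. IC₅₀ values are means of n ≥ 2.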
# [4] = Metabolic stability in human liver microsomes assessed as parent compound remaining at 3 uM incubated for 15 mins by LC-MS analysis; format: ADME, Microsome; conditions: for remaining at 0.25 h, 3 µM: liver microsomes, read-out: Stability; for Stability: microsomes, 0.25 h, 3 µM; method in brief: as §1
# [5] = Intrinsic clearance in rat liver microsomes at 3 uM incubated up to 60 mins by LC-MS analysis; format: ADME, Microsome; conditions: read-out: CLH
# Method in brief: (§2)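 Liver microsomes with a cofactor regeneration system and compound at 3 μM, incubated at 37 °C. Reactions were stopped at 0, 5, 15, 30, 45 and 60 min, in duplicate. Compound remaining was measured by LC-MS. ln(%remaining) was plotted against time, and the slope was normalized to protein to give CL_int. Testosterone at 10 μM served as control.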
# [6] = Intrinsic clearance in human liver microsomes at 3 uM incubated up to 60 mins by LC-MS analysis; format: ADME, Microsome; conditions: read-out: CLH; method in brief: as §2
# [7] = target: T3, Sodium- and chloride-dependent glycine transporter 1 (Homo sapiens) (UniProt P48067); assay: Competitive inhibition of glycine transporter-1 (unknown origin) expressed in HEK293 cells at 0.62 to 17 nM in presence of [3H]glycine by scintillation proximity assay; format: cell-based
# T3 sequence (whole entry): T2 sequence (P48067 whole entry)
# Method in brief: (§3)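 Whole-cell SPA glycine transport with transfected HEK-293 cells expressing GlyT-1. Increasing [³H]-glycine concentrations were run at several fixed inhibitor concentrations to derive B_max and K_d for glycine and judge the binding mode.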
# [8] = Metabolic stability in human liver microsomes assessed as parent compound remaining at 3 uM incubated for 60 mins by LC-MS analysis; format: ADME, Microsome; conditions: read-out: Stability
# [9] = test system: Cynomolgus monkey; assay: In vivo inhibition of glycine transporter-1 in cynomolgus monkey assessed as increase in CSF glycine level at 0.3 to 10 mg/kg, po measured at 24 hrs post dose by LC-MS/MS analysis; format: functional, organism-based; conditions: Macaca fascicularis
# Method in brief: (§4)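 Cynomolgus monkeys, n = 3 per group, given oral doses of 0.4, 1.5, 4.7 or 15.7 μmol/kg. Vehicle was 5% Solutol / 20% Captisol in 25 mM PBS, pH 2. CSF (about 0.30 mL) was drawn through subcutaneous ports with a sterile Huber needle predose and at 0.5, 1, 2, 3, 4, 8, 12 and 24 h. Matched blood was taken at each time. Mean ± SD.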
# [10] = target: T3, Sodium- and chloride-dependent glycine transporter 1 (Homo sapiens); assay: Competitive inhibition of glycine transporter-1 (unknown origin) expressed in HEK293 cells at 12 to 108 nM in presence of [3H]glycine by scintillation proximity assay; format: cell-based; method in brief: as §3
# [11] = test system: Cynomolgus monkey; assay: In vivo inhibition of glycine transporter-1 in cynomolgus monkey assessed as increase in CSF glycine level at 0.3 to 10 mg/kg, po measured at 2 to 4 hrs post dose by LC-MS/MS analysis; format: functional, organism-based; conditions: Macaca fascicularis; method in brief: as §4
SMILES,"remaining at 0.25 h, 3 µM [1] [%]",IC50 [2] [nM],IC50 [3] [nM],"remaining at 0.25 h, 3 µM [4] [%]",further results
Cn1cnc(S(=O)(=O)N2CCN(C3(CNC(=O)c4ccc(C(F)(F)F)cc4Cl)CCC(F)(F)CC3)CC2)c1,90,> 75000,2.35,60,
Cn1cnc(S(=O)(=O)N2CCN(C3(CNC(=O)c4ccc(F)cc4Cl)CCC(F)(F)CC3)CC2)c1,100,,5.09,85,
CCCS(=O)(=O)N1CCN(C2(CNC(=O)c3c(Cl)cccc3Cl)CCC(F)(F)CC2)CC1,,> 75000,42.4,,microsomal CLint at 3 µM [5]: 4.3 µL/min/mg; microsomal CLint at 3 µM [6]: 3.8 µL/min/mg
Cn1cc(S(=O)(=O)N2CCN(C3(CNC(=O)c4ccc(Cl)cc4Cl)CCC(F)(F)CC3)CC2)nn1,80,,1.24,46,
CC(C)CS(=O)(=O)N1CCN(C2(CNC(=O)c3c(N)cccc3Cl)CCCCC2)CC1,,> 75000,,,
CCCS(=O)(=O)N1CCN(C2(CNC(=O)c3ccc(F)cc3Cl)CCC(F)(F)CC2)CC1,,> 75000,38.4,,
Cn1cc(S(=O)(=O)N2CCN(C3(CNC(=O)c4ccc(F)cc4Cl)CCC(F)(F)CC3)CC2)nn1,100,,1.14,69,
CN(CC[C@@H](Oc1ccc(-c2ccccc2)cc1)c1ccc(F)cc1)CC(=O)O,,,,,inhibition [7]: inactive
Cn1cc(S(=O)(=O)N2CCN(C3(CNC(=O)c4ccc(Cl)cc4Cl)CCCCC3)CC2)cn1,,> 75000,146,,
CCCS(=O)(=O)N1CCN(C2(CNC(=O)c3ccc(C(F)(F)F)cc3Cl)CCC(F)(F)CC2)CC1,,,12.6,,microsomal CLint at 3 µM [5]: 11 µL/min/mg; microsomal CLint at 3 µM [6]: 16 µL/min/mg
Cn1cnc(S(=O)(=O)N2CCN(C3(CNC(=O)c4ccc(Cl)cc4Cl)CCCCC3)CC2)c1,,,2.14,,"remaining at 1 h, 3 µM [8]: 5%"
"CC(NC(=O)c1ccc(C(F)(F)F)cc1Cl)C1(N2CCN(S(=O)(=O)c3cn(C)nn3)CC2)CCC(F)(F)CC1 (single isomer, unassigned; (+))",,,,,inhibition [9]: inactive; inhibition [10]: Active; inhibition [11]: Active
Cn1cnc(S(=O)(=O)N2CCN(C3(CNC(=O)c4ccc(Cl)cc4Cl)CCC(F)(F)CC3)CC2)c1,88,> 75000,5.29,30,
Cn1cc(S(=O)(=O)N2CCN(C3(CNC(=O)c4c(F)cccc4F)CCC(F)(F)CC3)CC2)nn1,95,,5.1,64,
CCCS(=O)(=O)N1CCN(C2(CNC(=O)c3ccc(C(F)(F)F)cc3C(F)(F)F)CCC(F)(F)CC2)CC1,,> 75000,8.4,,microsomal CLint at 3 µM [5]: 4.9 µL/min/mg; microsomal CLint at 3 µM [6]: 19 µL/min/mg
Cn1cc(S(=O)(=O)N2CCN(C3(CNC(=O)c4c(Cl)cccc4Cl)CCC(F)(F)CC3)CC2)nn1,91,> 75000,1.27,33,
Cn1cc(S(=O)(=O)N2CCN(C3(CNC(=O)c4c(Cl)cccc4OC(F)(F)F)CCC(F)(F)CC3)CC2)nn1,87,> 75000,0.726,24,
Cn1cnc(S(=O)(=O)N2CCN(C3(CNC(=O)c4c(Cl)cccc4Cl)CCC(F)(F)CC3)CC2)c1,94,> 75000,5.56,22,
Cn1cc(S(=O)(=O)N2CCN(C3(CNC(=O)c4ccc(Cl)cc4Cl)CCCCC3)CC2)nn1,,> 75000,1.54,0,
Cn1cnc(S(=O)(=O)N2CCN(C3(CNC(=O)c4c(Cl)cccc4OC(F)(F)F)CCC(F)(F)CC3)CC2)c1,91,> 75000,1.49,9.2,
CCCS(=O)(=O)N1CCN(C2(CNC(=O)c3c(C)cc(F)cc3OC)CCC(F)(F)CC2)CC1,,> 75000,28.5,,
CCCS(=O)(=O)N1CCN(C2(CNC(=O)c3c(Cl)cccc3OC(F)(F)F)CCC(F)(F)CC2)CC1,,> 75000,29,,
CC(NC(=O)c1ccc(C(F)(F)F)cc1Cl)C1(N2CCN(S(=O)(=O)c3cn(C)nn3)CC2)CCC(F)(F)CC1.Cl (racemic),,,1.03,,"Stability ([1]; microsomes, 0.25 h, 3 µM): 66%; Stability [4]: 54%"
Cn1cc(S(=O)(=O)N2CCN(C3(CNC(=O)c4ccc(C(F)(F)F)cc4C(F)(F)F)CCC(F)(F)CC3)CC2)nn1,95,,0.733,64,
Nc1cccc(Cl)c1C(=O)NCC1(N2CCN(S(=O)(=O)Cc3ccccc3)CC2)CCCCC1,,> 75000,9360,,
"CC(NC(=O)c1ccc(C(F)(F)F)cc1Cl)C1(N2CCN(S(=O)(=O)c3cn(C)nn3)CC2)CCC(F)(F)CC1.Cl (single isomer, unassigned; (-))",,,,,Stability [4]: 51%
Cn1cnc(S(=O)(=O)N2CCN(C3(CNC(=O)c4c(F)cccc4F)CCC(F)(F)CC3)CC2)c1,92,> 75000,18.3,72,
